Legend:
NCCc1c[nH]cn1 = settings: Homo sapiens
[1] = molecular target: T1, Carbonic anhydrase (Candida glabrata CBS 138) (UniProt Q6FTL6); experiment: Activation of Candida glabrata recombinant carbonic anhydrase by stopped flow CO2 hydration method; settings: Nakaseomyces glabratus
T1 sequence (whole entry): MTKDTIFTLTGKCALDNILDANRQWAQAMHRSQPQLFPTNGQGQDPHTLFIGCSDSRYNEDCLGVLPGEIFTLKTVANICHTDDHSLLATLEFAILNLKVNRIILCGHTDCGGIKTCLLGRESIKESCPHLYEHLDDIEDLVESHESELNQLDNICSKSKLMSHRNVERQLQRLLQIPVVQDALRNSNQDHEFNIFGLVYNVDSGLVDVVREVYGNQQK
Summary of the method: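 Recombinant yeast enzyme; stopped-flow CO2 hydration at 25 °C in 20 mM Tris (pH 8.3) and 20 mM NaClO4, with 0.2 mM phenol red read at 557 nm over 10 s. CO2 was 1.7–17 mM. Activators came from 10 mM aqueous stocks and were preincubated 15 min at room temperature with enzyme. Uncatalyzed rates were subtracted. KA was fitted from catalytic enhancement versus activator concentration; mean ± standard error of three assays.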

[2] = molecular target: T2, Carbonic anhydrase (Methanobacterium thermoautotrophicum) (UniProt Q50565); experiment: Activation of archaea Methanobacterium thermoautotrophicum recombinant carbonic anhydrase by stopped flow CO2 hydration method; settings: Methanothermobacter thermautotrophicus
T2 sequence (whole entry): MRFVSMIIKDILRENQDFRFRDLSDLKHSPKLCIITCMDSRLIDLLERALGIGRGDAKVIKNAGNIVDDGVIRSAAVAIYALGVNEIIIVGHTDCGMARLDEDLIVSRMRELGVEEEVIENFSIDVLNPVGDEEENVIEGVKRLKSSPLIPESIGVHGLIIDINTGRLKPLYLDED

[3] = molecular target: T3, Carbonic anhydrase (Saccharomyces cerevisiae S288c) (UniProt P53615); experiment: Activation of Saccharomyces cerevisiae recombinant Nce103p by stopped flow CO2 hydration method
T3 sequence (whole entry): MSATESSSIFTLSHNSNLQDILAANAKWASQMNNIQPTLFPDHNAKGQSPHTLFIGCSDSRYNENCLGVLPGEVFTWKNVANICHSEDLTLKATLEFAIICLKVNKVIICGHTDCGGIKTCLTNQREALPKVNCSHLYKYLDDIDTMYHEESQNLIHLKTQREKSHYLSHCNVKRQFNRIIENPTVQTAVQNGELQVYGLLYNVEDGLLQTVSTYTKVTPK

[4] = molecular target: Carbonic anhydrase 2 (Homo sapiens) (UniProt P00918); experiment: Activation of human recombinant carbonic anhydrase isoenzyme 2 by stopped flow CO2 hydration method

| Compound | Km (NCCc1c[nH]cn1) [mM] | Ka [1] [µM] | Ka [2] [µM] | Ka [3] [µM] | Ka [4] [µM] |
| --- | --- | --- | --- | --- | --- |
| Carbonic anhydrase 2 (Homo sapiens) (from UniProt P00918) | 9.3 |  |  |  |  |
| NCCc1ccccn1 |  | 16.3 | 40 |  |  |
| N[C@H](Cc1c[nH]cn1)C(=O)O |  | 21.2 | 57 |  |  |
| N[C@@H](Cc1c[nH]c2ccccc12)C(=O)O |  | 22.8 | 16.9 |  |  |
| NCCc1ccc(O)c(O)c1 |  | 27.6 | 51 |  |  |
| N[C@H](Cc1ccc(O)cc1)C(=O)O |  | 7.1 | 19.2 | 84 | 0.058 |
| N[C@@H](Cc1c[nH]cn1)C(=O)O |  | 37 | 69 |  |  |
| Nc1ccc(C[C@H](N)C(=O)O)cc1 |  | 31.6 | 89 |  |  |
| N[C@H](Cc1c[nH]c2ccccc12)C(=O)O |  | 12.1 | 41 |  |  |
| CNC[C@@H](O)c1ccc(O)c(O)c1 |  | 10.8 | 11.5 |  |  |
| NCCN1CCNCC1 |  | 14.9 | 13.8 |  |  |
| NCCN1CCOCC1 |  | 10.1 | 18.5 |  |  |
| NCc1ccccn1 |  | 15 | 18.7 |  |  |
| N[C@H](Cc1ccc(O)c(O)c1)C(=O)O |  | 15.1 | 15.6 |  |  |
| N[C@@H](Cc1ccc(O)cc1)C(=O)O |  | 9.5 | 10.5 |  |  |
| NCCc1c[nH]c2ccc(O)cc12 |  | 16.7 | 62 |  |  |
| N[C@@H](Cc1ccc(O)c(O)c1)C(=O)O |  | 23.3 | 11.4 |  |  |
| NCCc1c[nH]cn1 |  | 27.4 | 76 |  |  |
